Screening results deposited in PubChem by SRMLSC.
Shown is part of a subset that was picked to be rich in hits.
HUVEC prolif 384 = inhibitors of HUVEC proliferation, primary screen, cell-based, 384-well | 1.1% of 86,000 active | CellTiter-Glo luminescence, 72 h; active compounds read low | viability, % at 10 µM (by protocol);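 active = viability at or below 30%; inactive = viability above 30%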;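 also: 100% = median luminescence of DMSO-only cell control wells on each plate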
Lung fibro prol = antiproliferative effect on LL 47 fibroblasts – human, LL 47 cells, CellTiter-Glo luminescence, primary screen | viability, % at 10 µM | LL 47 human lung fibroblast viability, ATP luminescence; active compounds read low | 1.1% of 85,000 active | AID 719, 2007;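 active = viability at or below 50% in the single dose screen; inactive = viability above 50%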;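 also: compound exposure lasted 72 h before the ATP readout; 100% = median luminescence of untreated cell-only wells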
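Material: human LL 47 lung fibroblast cells; quantity: 1,150 cells/well; medium: IMEM plus 15% FBS; doses: 0.1% DMSO in all compound wells; timing: overnight attachment after seeding, then 72 h compound exposure at 37 °C; detection: CellTiter-Glo luminescence; measure: % viability of median cell-only signal; controls: cell-only wells, no compound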
bCat KO growth = primary screen for growth suppressors in beta-catenin knockout HCT116 cells (colon tumor, human); HCT116 beta-catenin knockout viability, CellTiter-Glo, 60 h; active compounds read low; 1.5% of 140,000 active; viability, % at 10 µM; AID 818, 2007;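 active = viability at or under a set limit, the compound median less 4 SD, cut at about 6% in these data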;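 also: 0% = Hyamine 1622 control at 20 µM and 100% = untreated cell control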
PTEN del growth = growth suppression of PTEN-null HCT116, primary screen, cell-based, CellTiter-Glo | HCT116 PTEN-null viability, 60 h; active compounds read low | viability, % at 10 µM | 1.2% of 140,000 active;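 active = viability at or below a set limit, 4 SD under the median of all tested compounds, cut at about 3.7% in these data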;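 also: PTEN knockout HCT116 line with beta catenin targeted HCT116 as companion control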
H69AR growth 86K = proliferation blockers of H69AR lung cancer cells, primary screen, cell-based, human, 86K library | 6% of 85,000 active | viability, % at 10 µM | H69AR lung tumor viability, ATP luminescence, 72 h; active compounds read low;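 active = viability at or below 40%; inactive = viability above 40%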;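 also: multidrug resistant small cell line overexpressing MRP-1 efflux transporter; 100% = mean luminescence of untreated control wells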
An asterisk follows results filed as active; nt = no result shown.

SMILES | HUVEC prolif 384 | Lung fibro prol | bCat KO growth | PTEN del growth | H69AR growth 86K
COc1cccc(C(=O)Nc2nnc(-c3cccs3)o2)c1 | 68 | 87 | 44 | 45 | 74
Cc1ccccc1NC1=C/C(=N\S(=O)(=O)c2cccs2)c2ccccc2C1=O | nt | nt | 1.5* | 1.9* | nt
CCOc1cc(CNCCc2ccc(S(N)(=O)=O)cc2)cc(Cl)c1OCc1ccccc1 | nt | nt | 1.5* | 1.9* | nt
Cn1c(=O)c2c(nc(NCc3ccc4c(c3)OCO4)n2Cc2ccccc2)n(C)c1=O | 89 | 97 | 65 | 62 | 29*
COc1cccc(C(=O)Oc2c(CN3CCOCC3)cc(Cl)c3cccnc23)c1 | 72 | 6.5* | 1.6* | 1.4* | 1.5*
O=C1c2ccccc2-c2onc3c(Oc4ccccc4)cc(O)c1c23 | 63 | 89 | 68 | 77 | 25*
Cc1cc(NC2CCCCC2)nc(NCc2ccccc2)n1 | nt | nt | 2.6* | 3.2* | nt
Cc1c(CN(C)C(=O)c2sc3cc(Cl)ccc3c2Cl)cnn1C | 21* | 100 | 15 | 24 | 77
Cc1ccc(C(=O)CC(=O)c2cc(Cl)ccc2O)cc1 | 9.4* | 30* | 66 | 64 | 5.2*
CCc1ccc(C(=O)COC(=O)CNC(=O)COc2ccccc2)cc1 | nt | nt | 89 | 99 | nt
CCOC(=O)N1CCC(NC(=O)CNS(=O)(=O)c2ccc(Br)s2)CC1 | 74 | 90 | 86 | 81 | 23*
CC(=O)n1nc(-c2ccc(Cl)cc2)nc1NCc1ccco1 | 57 | 74 | 62 | 71 | 33*
COc1ccc(C(=O)Nc2sc3c(c2C(=O)NCc2ccco2)CCCC3)cc1OC | 67 | 86 | 80 | 75 | 36*
CC(C)c1ccc(O)c(NC(=O)c2ncn[nH]2)c1 | 97 | 100 | 95 | 92 | 82
COc1ccc(Nc2cnn(-c3nc4ccccc4s3)c(=O)c2Cl)cc1 | nt | nt | 5.1* | 7 | nt
CCN(CC)c1ccc(/C=N/NC(=O)Cc2cccs2)c(O)c1 | nt | nt | 5.2* | 6 | nt
N#Cc1c(NCCCO)nc(NCc2ccccc2)c2c1CCN(Cc1ccccc1)C2 | 70 | 86 | 73 | 60 | 43
COc1ccc(Cc2nnc(SCC(=O)N3CCc4ccccc4C3)o2)cc1 | 90 | 102 | 78 | 95 | 92
CN(c1ccccc1)S(=O)(=O)c1cc(C(=O)N2CCN(c3ccccn3)CC2)ccc1Cl | 82 | 93 | 60 | 71 | 71
FC(F)(F)c1cccc(Sc2nc(-c3ccccc3)nnc2C(F)(F)F)c1 | nt | nt | 5.3* | 11 | nt
CCn1cc(C(=O)NC(=S)Nc2sc3c(c2C(=O)OC)CCCCCC3)cn1 | nt | nt | 9 | 2.1* | nt
Cn1c(=O)oc2cc(S(=O)(=O)N3CCCc4ccccc43)ccc21 | 48 | 50 | 15 | 15 | 23*
Cc1ccc(NC(=O)CCNS(=O)(=O)c2cc(Br)cnc2N)cc1Cl | nt | nt | 84 | 87 | nt
Cc1ccccc1OCc1nc2ccccc2c(=O)n1/N=C/c1cn[nH]c1-c1ccc(Br)cc1 | nt | nt | 19 | 2.7* | nt
CC(=O)N(Cc1ccc2c(c1)OCO2)C1CC(=O)N(CCc2ccccc2)C1=O (stereo unspecified) | 91 | 93 | 98 | 100 | 80
SMILES | HUVEC prolif 384 | Lung fibro prol | bCat KO growth | PTEN del growth | H69AR growth 86K
CC(C)(C)NC(=O)NC(=O)COC(=O)Cc1coc2ccc3ccccc3c12 | nt | nt | 96 | 83 | nt
N#C/C(=C/c1ccc(N2CCCCCC2)o1)c1cccc(F)c1 | 95 | 87 | 47 | 69 | 37*
CC1=C(C#N)CCC(=O)N1Cc1ccc(C)cc1 | nt | nt | 87 | 89 | nt
CCOc1ccc(-c2[nH]ncc2Oc2ccccc2OC)c(O)c1 | 84 | 97 | 86 | 86 | 46
Cc1ccc2nc(NC(=O)CN(C)S(=O)(=O)c3ccc(Br)s3)sc2c1 | 57 | 97 | 22 | 21 | 21*
CC12CCC(c3c(C(=O)Nc4nccs4)nn(-c4ccccc4)c31)C2(C)C (stereo unspecified) | 100 | 69 | 1.4* | 1.6* | 20*
O=C(CSc1nc2sc3c(c2c(=O)n1Cc1ccco1)CCC3)N1CCc2ccccc21 | 93 | 85 | nt | nt | 29*
Cc1ccc(S(=O)(=O)N(C(=O)c2ccncc2)c2ccc(OC(=O)c3ccncc3)c3ccccc23)cc1 | nt | nt | 9 | 6 | nt
O=C1c2cccc3cccc(c23)C(=O)N1CCN1CCN(CC(O)COc2ccc3ccccc3c2)CC1 (stereo unspecified) | nt | nt | 1.5* | 1.2* | nt
N#Cc1c(Oc2ccc3ccccc3c2)sc(C(=O)c2ccccc2)c1N | nt | nt | 16 | 14 | nt
CCNc1nc(NCC)nc(SCCOc2ccc(C)cc2)n1 | nt | nt | 61 | 69 | nt
O=S(=O)(c1ccc2nc(SCc3ccc(Cl)cc3)[nH]c2c1)N1CCOCC1 | nt | nt | 84 | 79 | nt
CCNS(=O)(=O)c1ccc2c(c1)NCC2 | nt | nt | 99 | 97 | nt
COc1ccc(OCC(O)Cn2c(Br)nc3c2c(=O)[nH]c(=O)n3C)cc1 (stereo unspecified) | 94 | 98 | 28 | 19 | 35*
C=CCn1cnc2c(c1=O)c1nc3ccccc3nc1n2/N=C/c1cccc(OC)c1 | 49 | 92 | nt | nt | 22*
CCC(c1nnnn1Cc1ccccc1)N(Cc1ccco1)Cc1cc2cc(OC)ccc2[nH]c1=O (stereo unspecified) | 74 | 84 | 35 | 45 | 16*
CCCOc1ccc(C(=O)NCC(c2ccco2)N(C)C)cc1 (stereo unspecified) | nt | nt | 84 | 94 | nt
c1ccc(Nc2cccc(Nc3ccccc3)c2)cc1 | nt | nt | 81 | 77 | nt
CCc1ccc(NC(=O)C(=O)NNC(=O)COc2cccc(OC)c2)cc1 | nt | nt | 92 | 99 | nt
CN(c1ccccc1)c1nc(N2CCCC2)nc(-n2ccnc2)n1 | 90 | 73 | 74 | 86 | 40*
CCOc1cc(/C=N/O)cc(Br)c1OCC | 78 | 97 | 96 | 90 | 67
Cc1sc2nc(SCc3nc(-c4ccccc4)no3)n(-c3ccccc3)c(=O)c2c1C | nt | nt | 89 | 87 | nt
CC1CC(Nc2ccccc2)c2ccccc2N1C(=O)c1cccnc1 (stereo unspecified) | 91 | 96 | 71 | 70 | 50
CCCCSc1nc(C)cc(SCC(=O)N/N=C/c2cccc(OC)c2O)n1 | nt | nt | 5.3* | 4 | nt
COc1ccc(Nc2nnc(SCc3cc(=O)n4ccsc4n3)s2)cc1 | 68 | 108 | 105 | 94 | 76
SMILES | HUVEC prolif 384 | Lung fibro prol | bCat KO growth | PTEN del growth | H69AR growth 86K
Cc1cccc(NC2=C/C(=N/S(=O)(=O)c3cccs3)c3ccccc3C2=O)c1 | nt | nt | 79 | 76 | nt
Cc1nn(-c2cc(N3CCCC3)ccc2[N+](=O)[O-])c(=O)c2ccccc12 | 83 | 103 | 91 | 88 | 33*
CC1=C(C(=O)Nc2ccc([N+](=O)[O-])cc2)C(c2cccc(C(F)(F)F)c2)NC(=S)N1c1ccccc1 (stereo unspecified) | nt | nt | 1.4* | 1.9* | nt
CC1=CC(C)(C)N2C(=O)C3(C(C#N)=C(N)Oc4cc(O)ccc43)c3c(C)c(C)cc1c32 (stereo unspecified) | 4.8* | 78 | 62 | 47 | 4.4*
COc1ccc(N2CCN(Cc3cc(=O)oc4cc(C)c(Cl)cc34)CC2)cc1 | 91 | 80 | 90 | 94 | 24*
Cc1cc(NCCCn2ccnc2)n2nc(-c3ccc(F)cc3)cc2n1 | 92 | 88 | 72 | 81 | 67
COc1ccc(CCn2c(N3CCN(Cc4ccccc4)CC3)nc3c2c(=O)[nH]c(=O)n3C)cc1 | 85 | 98 | 99 | 91 | 33*
